The source made the active and inactive calls. No cut-off for these calls is given here.
Key:
[1] = species: Mus musculus; assay: Induction of Ngn1 mRNA expression in mouse C17.2 cells at 20 uM incubated for 4 days by real-time RT-PCR method; format: functional, cell-based
Method in brief: (§1)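 Mouse C17.2 neural stem cells were treated at 20 μM for 4 days, with baicalin (20 μM) as positive control. Total RNA was isolated and Ngn2, Ngn1, NeuroD2 and NT3 transcripts were quantified by real-time RT-PCR. mRNA levels were normalized to GAPDH; SD shown.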

[2] = tested on: C3H 10T1/2; assay: Activation of 1650 bp mouse Ngn2 promoter activity expressed in mouse C3H10T1/2 cells at 2.5 to 20 uM incubated for 24 hrs by luciferase reporter gene assay; format: cell-based
Method in brief: (§2)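 C3H10T1/2 mesenchymal progenitor cells stably transfected with a luciferase reporter carrying the mouse Ngn2 promoter region (1650 bp). Cells were exposed for 24 h in 0.1% DMSO, with DMSO as negative control and baicalin (100 μM) as positive control. Luciferase output was read, n = 3, SD. Cytotoxicity to the same cells was measured in parallel by fluorimetric microculture assay (esterase hydrolysis of fluorescein diacetate).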

[3] = species: Mus musculus; assay: Induction of NT3 mRNA expression in mouse C17.2 cells at 20 uM incubated for 4 days by real-time RT-PCR method; format: functional, cell-based; method in brief: as §1
[4] = species: Mus musculus; assay: Induction of cell differentiation of mouse C17.2 cells assessed as appearance of differentiated cell bodies; format: functional
[5] = species: Mus musculus; assay: Induction of NeuroD2 mRNA expression in mouse C17.2 cells at 20 uM incubated for 4 days by real-time RT-PCR method; format: functional, cell-based; method in brief: as §1
[6] = species: Mus musculus; assay: Induction of Ngn2 mRNA expression in mouse C17.2 cells at 20 uM incubated for 4 days by real-time RT-PCR method; format: functional, cell-based; method in brief: as §1
[7] = tested on: C3H 10T1/2; assay: Activation of 1650 bp mouse Ngn2 promoter activity expressed in mouse C3H10T1/2 cells at 100 uM incubated for 24 hrs by luciferase reporter gene assay relative to untreated control; format: cell-based; method in brief: as §2
[8] = tested on: C3H 10T1/2; assay: Activation of 1650 bp mouse Ngn2 promoter activity expressed in mouse C3H10T1/2 cells at 20 uM incubated for 24 hrs by luciferase reporter gene assay relative to untreated control; format: cell-based; method in brief: as §2
[9] = tested on: C3H 10T1/2; assay: Activation of 1650 bp mouse Ngn2 promoter activity expressed in mouse C3H10T1/2 cells at 20 uM incubated for 24 hrs by luciferase reporter gene assay relative to baicalin; format: cell-based; method in brief: as §2

SMILES	Activity [1]	Activity [2]	Activity [3]	Activity [4]	Activity [5]	Activity [6]	fold change (FC) [7]	fold change (FC) [8]	fold change (FC) [9]
OCc1ccc2nc3c(O)cccc3cc2c1	Active	inactive	Active	Active	Active	Active	–	–	–
OCc1cc(O)c2nc3c(O)cccc3cc2c1	–	inactive	–	–	–	–	–	–	–
O=C(O)[C@H]1O[C@@H](Oc2cc3oc(-c4ccccc4)cc(=O)c3c(O)c2O)[C@H](O)[C@@H](O)[C@@H]1O	–	–	–	–	–	–	1.5	–	–
OCc1cc(O)c2nc3ccccc3cc2c1	Active	Dose-dependent effect	Active	Active	Active	Active	–	2.8	1.9

Source: ChEMBL document CHEMBL3421613, “Inubosins A, B, and C are acridine alkaloids isolated from a culture of Streptomyces sp. IFM 11440 with Ngn2 promoter activity” (J Nat Prod, 2015)
